T cell modulator: modulators of CD8 T cell-vesicle binding, primary screen, mouse 2C CD8+ T cells, flow cytometry; 2C CD8+ T cell-vesicle binding; stronger effect = lower value; response (vesicle binding), % at 7 µM; 0.068% of 330,000 active; AID 2052, 2009;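 active = response, share of CD8 T cells binding vesicles, and their 90th percentile fluorescence all below set limits, cut at about 80% in these data, passing the limit was not always enough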;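 also: values below 100% mean blocked vesicle binding to the CD8+ T cells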
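Assay system – 2C mouse CD8+ T cells · Also added – QL9-loaded Drosophila micro-vesicles · Timing – Cell–vesicle co-incubation 1.5 h at 37 °C, staining 20 min on ice · Signal – flow cytometry of vesicle-bound cells · Measure – percent CD8+ FL2 mean versus row control · Controls – Peptide-free naked vesicles (low) and QL9 vesicles with 0.7% DMSO vehicle (high)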
GRIN3A LBD mod: binders of NR3A ligand-binding domain, primary screen, biophysical, differential scanning fluorimetry, uHTS; Tm shift relative to glycine control, % at 25 µM; NR3A LBD differential scanning fluorimetry, Tm shift; 0% = protein alone, 100% = glycine-bound protein; AID 1259313, 2017; Glutamate receptor ionotropic, NMDA 3A (GRIN3A) ligand-binding domain; 2.5% of 340,000 active;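 active = melting temperature shift of at least 10% of the positive control shift, at one fixed dose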
JMJD2C inh: inhibitors of GASC-1 histone demethylase, primary screen, biochemical, fluorescence, DELFIA europium; GST-JMJD2C(1-420) H3K9me3 demethylation; inhibition, % at 2.35 µM; 0.069% of 330,000 active; AID 2099, 2009;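 active = more than half of a compound's replicate wells show inhibition beyond 50%, single wells judged on their own value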;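 also: signal counts dimethyl H3K9 product captured on neutravidin plate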
Rtt109 HAT inh: inhibitors of C. albicans Rtt109/Vps75 HAT, primary screen, biochemical, ThioGlo CoA-SH fluorescence, plate reader; inhibition, % at 34.9 µM; AID 540336, 2011; purified Rtt109/Vps75, 4 h; Histone acetyltransferase RTT109 (Candida albicans (strain SC5314 / ATCC MYA-2876)), …; 0.16% of 330,000 active;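 active = inhibition of at least 50% in every replicate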
Target sequence (Q5AAJ8 whole entry, looked up): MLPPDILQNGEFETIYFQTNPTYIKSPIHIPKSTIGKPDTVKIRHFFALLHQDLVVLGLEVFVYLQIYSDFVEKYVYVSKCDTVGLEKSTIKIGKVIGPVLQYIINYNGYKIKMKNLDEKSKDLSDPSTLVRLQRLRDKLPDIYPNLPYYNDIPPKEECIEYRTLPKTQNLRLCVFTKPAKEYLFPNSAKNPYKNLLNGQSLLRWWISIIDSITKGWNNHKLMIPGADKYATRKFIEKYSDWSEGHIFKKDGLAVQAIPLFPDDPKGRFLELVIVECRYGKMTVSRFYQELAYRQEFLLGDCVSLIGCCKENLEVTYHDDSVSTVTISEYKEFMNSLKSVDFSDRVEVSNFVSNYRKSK
Each line names hits and unclear results; the compound was inactive in the other large screens. Most compounds without a hit are left out; they make up all but 2.8% or so of the library.

CCN(CC)S(=O)(=O)c1ccc(=O)n(CC(=O)N2Cc3ccccc3CC2C(N)=O)c1 (stereo unspecified)	none (no result: T cell modulator, JMJD2C inh)
COc1ccc(Nc2ncnc3c2cnn3-c2cccc(C)c2)cc1OC	none (no result: T cell modulator)
COc1ccc(NC(=O)CSc2nnc3ccc(-c4ccccn4)nn23)cc1OC	none
CCc1cccc(NC(=O)c2cccc3c2C(=O)N(CC2CCCO2)C3)c1 (stereo unspecified)	none
O=C(OC(C(=O)Nc1ccc(Cl)c(C(F)(F)F)c1)c1ccccc1)C1=COCCO1 (stereo unspecified)	GRIN3A LBD mod 13
CCn1cc(C(=O)NCCC(=O)OC)c(=O)c2cc3c(cc21)OCO3	none
COc1cc(/C=C/C(=O)O)cc(S(=O)(=O)N(C)CCO)c1OC	T cell modulator 0.0
O=C(Nc1ccc(OC(F)(F)F)cc1)Oc1ccccc1N1CCOCC1	none
Nc1c(N(CCC2=CCCCC2)C(=O)c2ccc([N+](=O)[O-])o2)c(=O)[nH]c(=O)n1Cc1ccccc1	none
Cc1ccccc1CN1CCC(N2CCC(C(=O)NCC3CCCO3)CC2)CC1 (stereo unspecified)	none
O=S(=O)(Nc1ccccc1-c1ccccc1)c1ccccc1	GRIN3A LBD mod 14.0 (no result: T cell modulator, JMJD2C inh)
O=C(Nc1cc([N+](=O)[O-])ccc1O)c1cccc(C(=O)Nc2cc([N+](=O)[O-])ccc2O)c1	GRIN3A LBD mod 25
C[C@H](CO)N1C[C@H](C)[C@@H](CN(C)C(=O)NC2CCCCC2)Oc2c(NC(=O)Cc3ccccc3)cccc2C1=O	none
CSc1ccc(CN(C)C(=O)C(Cc2ccccc2)NC(=O)c2ccccc2)cc1 (stereo unspecified)	GRIN3A LBD mod 14.1
CCOc1ccc(N/C=C/C(=O)c2ccccc2)c([N+](=O)[O-])c1	GRIN3A LBD mod 18
C#CCOCCOCCOCCNc1nc(N2CCN(C(=O)CCCCCCCCCCNC(=O)[C@H]([C@@H](C)CC)n3cc(CCCCCN)nn3)CC2)nc(N2CCN(C(=O)CCCCCCCCCCNC(=O)[C@H]([C@@H](C)CC)n3cc(CCCCN=C(N)N)nn3)CC2)n1	none (no result: GRIN3A LBD mod, JMJD2C inh)
CCCCNC(=O)/C(C#N)=C/c1ccc2c(c1)OCCO2	T cell modulator 0.0
CC(=O)Nc1ccc(-c2csc(N/N=C\c3ccncc3)n2)cc1	GRIN3A LBD mod 15 (no result: Rtt109 HAT inh)
Nc1nonc1-n1nnc(C(=O)N/N=C/c2cccnc2)c1CSc1ccc(Cl)cc1	GRIN3A LBD mod 12
CCOC(=O)c1sc(=S)n(-c2cc(F)ccc2F)c1N	GRIN3A LBD mod 14.2
Cc1cccc(-c2n[nH]c(S(C)(=O)=O)c2C#N)c1	none
O=C(N/N=C/c1cccnc1)c1cccc(NC(=O)c2ccc(Cl)cc2)c1	GRIN3A LBD mod 16
Cc1ccc(-c2nn(Cc3ccccc3)cc2C(=O)NCC2CCCO2)cc1 (stereo unspecified)	none (no result: T cell modulator, JMJD2C inh)
CC1CC(C)CN(S(=O)(=O)N2CCCC(C(=O)NC(C)c3ccccc3)C2)C1 (stereo unspecified)	none
Cc1ccc2nc(NC(=O)c3ccc(Cl)s3)sc2c1	GRIN3A LBD mod 20
COc1cccc(C(=O)Nc2ccc(NC(=O)C(C)(C)C)cn2)c1	GRIN3A LBD mod 17.2
COc1ccc(C(=O)NCC(=O)N/N=C(\C)c2ccco2)cc1OC	none
Cc1c(Cl)cccc1NC(=S)C(=C([O-])c1ccc(Cl)s1)[n+]1ccccc1	none (no result: T cell modulator, JMJD2C inh)
COc1cc2nc(Nc3ccc(C)c(C)c3)nc(N)c2cc1OC	GRIN3A LBD mod 16
O=C1CC(/C=C/c2ccccc2)(C(=O)NC2CCCC2)N1c1ccc(S(=O)(=O)N2CCCC2)cc1 (stereo unspecified)	none
COc1ccccc1NC(=O)C(C)OC(=O)CCC1CCCCC1 (stereo unspecified)	GRIN3A LBD mod 11
O=C(N/N=C/c1c(F)cccc1Cl)C1CC1	none
O=C(Nc1cccc(F)c1)Nc1ccc2c(c1)C(=O)OC2	GRIN3A LBD mod 14
CCn1cc(C(=O)NC(C)C)c(=O)c2cc(F)c(N3CCN(C(=O)c4ccco4)CC3)cc21	GRIN3A LBD mod 12
COc1cc(/C=C2/C(=N)N3C=CSC3=NC2=O)ccc1OCCCOc1ccccc1C	GRIN3A LBD mod 18
C=CCOC(=O)Cn1cnc2c(sc3nc(C)cc(C)c32)c1=O	none
O=C(COC(=O)CCc1nc2ccccc2c(=O)[nH]1)NC(=O)NC1CCCC1	GRIN3A LBD mod 12
CC(N)=Nc1ccc([N+](=O)[O-])cc1	none
COc1ccc(-n2ncc3c(Nc4cccc(C)c4)ncnc32)cc1	GRIN3A LBD mod 29 (no result: Rtt109 HAT inh)
O=C(NC1CC2CCCC(C1)N2Cc1ccccc1)c1cccc(Cl)c1 (stereo unspecified)	none
O=C(/C=C/c1ccccc1Cl)Nc1ccc2c(c1)C(=O)NC2=O	none
COc1cc(-c2nnc(COC(=O)c3nn(CC(C)C)c(=O)c4ccccc34)o2)cc(OC)c1OC	none
O=C(Nc1cccc(S(=O)(=O)N2CCCCC2)c1)c1ccc(N2CCCC2=O)cc1	none
O=C(N/N=C/c1ccc(OC(F)F)cc1)c1ccc(CSc2nc3ccccc3[nH]2)cc1	GRIN3A LBD mod 26
COc1ccccc1OCC(=O)N1CCN(C(=O)c2ccco2)CC1	GRIN3A LBD mod 10.2
COc1ccccc1NC(=S)N1CCCCCC1	none
CN1C(=O)Cc2cc(S(=O)(=O)N3CCN(c4cccc(C(F)(F)F)c4)CC3)ccc21	GRIN3A LBD mod 24.3
O=C(N/N=C/c1cccnc1)c1cccc(Cl)c1	none
O=C(Nc1ccccc1Cl)N1CCN(c2ccc3nnc(-c4ccccc4)n3n2)CC1	none
COc1ccc(/C=C2/SC(=O)NC2=O)cc1	none
O=C(c1cccc(N2C(=O)C3C4C=CC(C4)C3C2=O)c1)N1CCN(c2ccccc2Cl)CC1 (stereo unspecified)	none
CCc1cccc(NC(=O)C2CCCN(c3ncnc4c3nc3n4CCCCC3)C2)c1 (stereo unspecified)	Rtt109 HAT inh 87.3
CCCC(=O)Nc1ccc(-c2csc(N/N=C\c3ccncc3)n2)cc1	GRIN3A LBD mod 18
O=c1cc(CSc2nc3ccccc3c(=O)[nH]2)c2ccc(O)cc2o1	GRIN3A LBD mod 29.4 (no result: T cell modulator)
COC(=O)c1sccc1-c1ccc(C(=O)Nc2cccc(Cl)c2)o1	GRIN3A LBD mod 24
O=c1c2ccccc2nc(N/N=C/c2c(O)ccc3ccccc23)n1O	GRIN3A LBD mod 12.4
CCOc1ccc(C2C=C(c3ccc(C)cc3)Nc3ncnn32)cc1 (stereo unspecified)	T cell modulator 30.4 (no result: GRIN3A LBD mod, Rtt109 HAT inh)
Cc1ccc(Nc2nc(N)c3ccccc3n2)cc1Cl	GRIN3A LBD mod 39
c1ccc(COc2ccc(Nc3ncnc4nc[nH]c34)cc2)cc1	GRIN3A LBD mod 26
Cc1cccn2c(=O)c3cc(C(=O)NCCN4CCOCC4)c(=N)n(Cc4ccc(F)cc4)c3nc12	none
CN(CCCC1CCCC1)C(=O)CC1C(=O)NCCN1Cc1ccc(F)cc1 (stereo unspecified)	none
O=C1c2ccccc2CCC12N=NCC2c1ccc(Br)cc1 (stereo unspecified)	GRIN3A LBD mod 11
CC/C(=N\Nc1ccc([N+](=O)[O-])cc1[N+](=O)[O-])c1ccc(O)cc1	GRIN3A LBD mod 18
O=C(CCc1nnc(C2(c3ccc(Cl)cc3)CCC2)o1)NCCCn1cccn1	Rtt109 HAT inh 50.4
O=C(NCCNc1ccc([N+](=O)[O-])cc1C(F)(F)F)c1ccccc1	JMJD2C inh 52
O=S(=O)(NCC(c1ccccc1)N1CCC(O)CC1)c1ccc(Cl)cc1 (stereo unspecified)	none
CCNc1c(NS(=O)(=O)c2ccc(OC)c(Cl)c2)c(=O)oc2ccccc12	none
CC[C@@]12C(=O)N(c3ccc(OC)cc3)C(=O)N1[C@H](c1ccc(Cl)cc1)[C@@H]1C(=O)N(C3CCCCC3)C(=O)[C@@H]12	none
CC(C)CC(OC(=O)CC1Sc2ccccc2NC1=O)C(=O)NC1CCCC1 (stereo unspecified)	none
